# ChEMBL document CHEMBL4261587 (Eur J Med Chem, 2018)
# pIC50: −log10 of the molar value.
# Assays:
# [1] = biological target: T1, Serine/threonine-protein kinase 17A (Homo sapiens) (UniProt Q9UEE5); assay: Inhibition of recombinant human STK17A expressed in Baculovirus expression system at 2 uM by Lantha-Screen assay
# T1 sequence (whole entry): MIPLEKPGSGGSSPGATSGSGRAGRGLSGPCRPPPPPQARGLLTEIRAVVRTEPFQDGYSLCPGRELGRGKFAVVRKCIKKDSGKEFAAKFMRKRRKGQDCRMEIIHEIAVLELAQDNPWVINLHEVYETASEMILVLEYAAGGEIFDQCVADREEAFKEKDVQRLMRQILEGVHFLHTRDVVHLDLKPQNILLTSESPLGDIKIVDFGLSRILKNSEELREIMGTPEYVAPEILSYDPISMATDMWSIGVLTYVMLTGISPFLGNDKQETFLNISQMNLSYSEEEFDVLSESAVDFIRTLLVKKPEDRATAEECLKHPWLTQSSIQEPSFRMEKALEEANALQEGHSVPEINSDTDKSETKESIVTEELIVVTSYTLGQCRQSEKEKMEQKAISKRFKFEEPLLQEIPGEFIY
# [2] = biological target: Dual specificity tyrosine-phosphorylation-regulated kinase 1B (Homo sapiens, UniProt Q9Y463); assay: Inhibition of recombinant full length human Dyrk1B expressed in Baculovirus expression system using KKISGRLSPIMTEQ as substrate in presence of ATP
# Sequence of Dual specificity tyrosine-phosphorylation-regulated kinase 1B (Q9Y463 whole entry): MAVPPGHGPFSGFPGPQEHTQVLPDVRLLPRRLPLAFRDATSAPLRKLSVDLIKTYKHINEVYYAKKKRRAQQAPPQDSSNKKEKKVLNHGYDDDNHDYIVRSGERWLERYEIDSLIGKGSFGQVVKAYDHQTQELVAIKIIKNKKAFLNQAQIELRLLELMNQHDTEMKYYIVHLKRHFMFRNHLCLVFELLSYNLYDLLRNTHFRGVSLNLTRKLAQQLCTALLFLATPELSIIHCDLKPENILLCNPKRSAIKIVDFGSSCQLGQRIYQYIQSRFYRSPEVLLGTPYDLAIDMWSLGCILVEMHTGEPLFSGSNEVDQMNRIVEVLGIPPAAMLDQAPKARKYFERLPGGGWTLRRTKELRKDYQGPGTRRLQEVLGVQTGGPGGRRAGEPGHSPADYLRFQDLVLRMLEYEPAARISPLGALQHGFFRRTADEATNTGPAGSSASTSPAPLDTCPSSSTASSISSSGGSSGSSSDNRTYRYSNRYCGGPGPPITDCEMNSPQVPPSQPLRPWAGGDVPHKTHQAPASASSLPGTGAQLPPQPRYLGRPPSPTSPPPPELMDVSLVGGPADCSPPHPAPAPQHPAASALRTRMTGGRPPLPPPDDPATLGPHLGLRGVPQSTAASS
# [3] = biological target: BDNF/NT-3 growth factors receptor (Homo sapiens) (UniProt Q16620); assay: Inhibition of recombinant human TRKB expressed in Baculovirus expression system at 2 uM by Z'-LYTE assay
# Sequence of BDNF/NT-3 growth factors receptor (Homo sapiens) (Q16620 32-822 limits assumed): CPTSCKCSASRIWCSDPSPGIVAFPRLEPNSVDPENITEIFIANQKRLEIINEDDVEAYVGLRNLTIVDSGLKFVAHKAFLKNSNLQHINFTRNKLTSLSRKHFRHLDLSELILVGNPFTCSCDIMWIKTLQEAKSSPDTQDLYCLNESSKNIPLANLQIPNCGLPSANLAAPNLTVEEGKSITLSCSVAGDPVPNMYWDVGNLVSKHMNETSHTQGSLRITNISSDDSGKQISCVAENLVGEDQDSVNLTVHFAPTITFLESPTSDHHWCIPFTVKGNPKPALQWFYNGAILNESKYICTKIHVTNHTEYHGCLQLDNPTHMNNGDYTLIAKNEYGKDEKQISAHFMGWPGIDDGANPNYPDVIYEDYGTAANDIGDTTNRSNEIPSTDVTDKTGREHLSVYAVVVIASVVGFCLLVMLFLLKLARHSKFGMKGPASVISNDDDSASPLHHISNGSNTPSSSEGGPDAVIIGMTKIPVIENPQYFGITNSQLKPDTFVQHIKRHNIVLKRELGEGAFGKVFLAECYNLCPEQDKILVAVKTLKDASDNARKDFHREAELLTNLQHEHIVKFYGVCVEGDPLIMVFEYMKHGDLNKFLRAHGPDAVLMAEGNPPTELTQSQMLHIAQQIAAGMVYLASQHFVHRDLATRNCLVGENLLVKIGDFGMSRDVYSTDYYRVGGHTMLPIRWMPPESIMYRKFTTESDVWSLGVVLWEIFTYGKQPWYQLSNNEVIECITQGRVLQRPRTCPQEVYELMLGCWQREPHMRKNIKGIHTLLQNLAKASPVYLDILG
# [4] = biological target: Dual specificity protein kinase CLK1 (Homo sapiens, UniProt P49759); assay: Inhibition of recombinant human Clk1 expressed in Escherichia coli at 2 uM by Z'-LYTE assay
# Sequence of Dual specificity protein kinase CLK1 (P49759 whole entry): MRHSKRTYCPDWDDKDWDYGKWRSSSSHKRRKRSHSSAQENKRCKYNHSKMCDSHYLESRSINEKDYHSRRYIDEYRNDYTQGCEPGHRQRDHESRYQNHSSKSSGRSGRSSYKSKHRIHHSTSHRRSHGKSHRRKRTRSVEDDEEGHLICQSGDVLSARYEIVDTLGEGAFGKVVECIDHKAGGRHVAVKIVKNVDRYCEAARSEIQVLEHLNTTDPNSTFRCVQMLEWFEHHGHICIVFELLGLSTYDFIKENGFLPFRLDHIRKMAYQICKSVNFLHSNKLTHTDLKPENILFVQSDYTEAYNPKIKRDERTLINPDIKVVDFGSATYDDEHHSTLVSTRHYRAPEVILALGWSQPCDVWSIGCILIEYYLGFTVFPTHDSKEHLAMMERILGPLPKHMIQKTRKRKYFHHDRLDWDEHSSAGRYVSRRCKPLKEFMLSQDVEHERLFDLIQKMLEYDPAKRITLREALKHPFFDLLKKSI
# HeLa [5] = assay: Cytotoxicity against human HeLa cells assessed as cell viability at 10 uM by XTT assay; format: functional; conditions: read-out: Activity
# [6] = biological target: Dual specificity protein kinase CLK2 (Homo sapiens) (UniProt P49760); assay: Inhibition of recombinant human Clk2 expressed in Baculovirus expression system at 2 uM by Z'-LYTE assay
# Sequence of Dual specificity protein kinase CLK2 (Homo sapiens) (P49760 whole entry, looked up): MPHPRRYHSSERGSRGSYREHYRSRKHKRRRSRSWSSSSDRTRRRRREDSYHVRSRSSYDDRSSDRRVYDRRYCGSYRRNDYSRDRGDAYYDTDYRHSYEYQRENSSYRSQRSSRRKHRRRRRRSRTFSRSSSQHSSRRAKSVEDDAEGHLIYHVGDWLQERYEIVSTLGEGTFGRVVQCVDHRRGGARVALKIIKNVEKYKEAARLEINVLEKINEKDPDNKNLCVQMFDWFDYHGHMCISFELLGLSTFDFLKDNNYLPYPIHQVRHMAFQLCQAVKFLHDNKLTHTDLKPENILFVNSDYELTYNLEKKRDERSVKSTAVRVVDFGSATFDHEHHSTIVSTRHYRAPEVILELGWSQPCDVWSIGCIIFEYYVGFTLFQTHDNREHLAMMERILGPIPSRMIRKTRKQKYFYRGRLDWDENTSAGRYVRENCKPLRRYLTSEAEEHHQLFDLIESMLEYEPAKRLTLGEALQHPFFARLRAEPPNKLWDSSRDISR
# [7] = Half life in human liver S9 fraction at 0.3 uM incubated up to 120 mins at 37 degC in presence of NADP+/UDPGA by LC-MS/MS analysis; format: ADME, subcellular
# How it was run: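 Phase I and phase II metabolic stability was tested in S9 fraction from human liver homogenate. Samples were taken at several time points, and the remaining parent compound was quantified by LC-MS/MS to give a metabolic half-life.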
# [8] = biological target: T2, Serine/threonine-protein kinase haspin (Homo sapiens, UniProt Q8TF76); assay: Inhibition of recombinant human Haspin expressed in Baculovirus expression system by Adapta assay
# T2 sequence (Q8TF76 whole entry): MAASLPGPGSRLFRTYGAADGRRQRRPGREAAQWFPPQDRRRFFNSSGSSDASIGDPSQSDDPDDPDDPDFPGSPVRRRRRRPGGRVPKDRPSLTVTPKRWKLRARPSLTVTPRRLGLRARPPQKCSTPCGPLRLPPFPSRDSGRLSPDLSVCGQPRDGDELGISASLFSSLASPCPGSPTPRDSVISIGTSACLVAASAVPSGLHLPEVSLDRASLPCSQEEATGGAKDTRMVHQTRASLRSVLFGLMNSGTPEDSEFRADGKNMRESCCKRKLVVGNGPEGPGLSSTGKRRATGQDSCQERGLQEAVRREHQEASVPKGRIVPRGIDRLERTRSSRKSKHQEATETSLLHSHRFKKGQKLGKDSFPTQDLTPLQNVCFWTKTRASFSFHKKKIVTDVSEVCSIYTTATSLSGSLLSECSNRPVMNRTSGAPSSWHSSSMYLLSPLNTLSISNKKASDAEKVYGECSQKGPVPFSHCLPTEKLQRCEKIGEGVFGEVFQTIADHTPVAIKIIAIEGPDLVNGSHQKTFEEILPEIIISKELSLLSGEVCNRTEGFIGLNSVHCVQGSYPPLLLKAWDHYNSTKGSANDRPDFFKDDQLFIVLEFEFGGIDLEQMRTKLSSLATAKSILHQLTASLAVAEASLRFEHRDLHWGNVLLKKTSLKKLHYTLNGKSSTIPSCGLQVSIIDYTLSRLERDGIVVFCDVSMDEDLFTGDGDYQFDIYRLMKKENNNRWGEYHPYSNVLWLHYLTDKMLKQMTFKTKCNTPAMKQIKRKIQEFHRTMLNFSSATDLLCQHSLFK
# [9] = biological target: T3, Dual specificity tyrosine-phosphorylation-regulated kinase 1A (Homo sapiens, UniProt Q13627); assay: Inhibition of recombinant human Dyrk1A expressed in Baculovirus expression system by Z'-LYTE assay
# [10] = biological target: Cyclin-dependent kinase 5/CDK5 activator 1 (Homo sapiens) (UniProt Q00535+Q15078); assay: Inhibition of recombinant human CDK5/p25 expressed in baculovirus expression system at 2 uM by Z'-LYTE assay
# Sequence of Cyclin-dependent kinase 5/CDK5 activator 1 (Homo sapiens) (Q00535 whole entry): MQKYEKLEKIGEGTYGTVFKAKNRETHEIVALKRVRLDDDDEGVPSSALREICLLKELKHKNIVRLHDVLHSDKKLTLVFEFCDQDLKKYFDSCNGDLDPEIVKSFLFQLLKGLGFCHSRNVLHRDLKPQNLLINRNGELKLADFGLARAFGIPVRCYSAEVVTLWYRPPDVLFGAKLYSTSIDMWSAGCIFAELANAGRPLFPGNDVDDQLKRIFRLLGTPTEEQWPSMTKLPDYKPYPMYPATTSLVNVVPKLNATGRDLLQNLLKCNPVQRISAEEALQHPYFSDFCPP
# Sequence of Cyclin-dependent kinase 5/CDK5 activator 1 (Homo sapiens) (Q15078 99-307 partner limits assumed): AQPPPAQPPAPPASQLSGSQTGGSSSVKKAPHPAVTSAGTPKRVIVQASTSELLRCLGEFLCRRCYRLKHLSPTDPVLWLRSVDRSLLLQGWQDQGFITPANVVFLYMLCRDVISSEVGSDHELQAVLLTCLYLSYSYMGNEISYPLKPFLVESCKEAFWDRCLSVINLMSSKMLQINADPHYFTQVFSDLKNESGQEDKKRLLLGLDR
# [11] = biological target: Homeodomain-interacting protein kinase 1 (Homo sapiens) (UniProt Q86Z02); assay: Inhibition of recombinant human HIPK1 expressed in Baculovirus expression system at 2 uM by Z'-LYTE assay
# [12] = biological target: T4, Dual specificity tyrosine-phosphorylation-regulated kinase 2 (Homo sapiens, UniProt Q92630); assay: Inhibition of recombinant human Dyrk2 (unknown origin) at 2 uM by Lantha-screen assay
# T4 sequence (Q92630 whole entry): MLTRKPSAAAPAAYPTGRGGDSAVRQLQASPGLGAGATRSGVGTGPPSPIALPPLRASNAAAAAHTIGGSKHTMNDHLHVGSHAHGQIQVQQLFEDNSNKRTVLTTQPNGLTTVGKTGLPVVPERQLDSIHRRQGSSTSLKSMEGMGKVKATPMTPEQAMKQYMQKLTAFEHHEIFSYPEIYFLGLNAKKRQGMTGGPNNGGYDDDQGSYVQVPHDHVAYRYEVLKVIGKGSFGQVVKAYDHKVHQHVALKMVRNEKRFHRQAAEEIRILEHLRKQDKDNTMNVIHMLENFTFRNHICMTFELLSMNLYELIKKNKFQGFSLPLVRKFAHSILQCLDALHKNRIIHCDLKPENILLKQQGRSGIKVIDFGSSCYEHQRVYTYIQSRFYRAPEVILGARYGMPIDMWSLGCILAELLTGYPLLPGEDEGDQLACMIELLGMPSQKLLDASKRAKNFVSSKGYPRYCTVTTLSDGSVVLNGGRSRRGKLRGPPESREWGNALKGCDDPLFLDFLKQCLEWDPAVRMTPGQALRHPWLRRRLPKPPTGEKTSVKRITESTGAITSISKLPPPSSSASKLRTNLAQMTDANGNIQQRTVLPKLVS
# [13] = biological target: T5, Serine/threonine-protein kinase haspin (Homo sapiens) (UniProt Q8TF76); assay: Inhibition of recombinant human Haspin expressed in Baculovirus expression system at 2 uM by Adapta assay
# T5 sequence (whole entry): T2 sequence (Q8TF76 whole entry)
# [14] = biological target: Myosin light chain kinase 2, skeletal/cardiac muscle (Homo sapiens) (UniProt Q9H1R3); assay: Inhibition of recombinant human MLCK2 expressed in Baculovirus expression system at 2 uM by Lantha-screen assay
# Sequence of Myosin light chain kinase 2, skeletal/cardiac muscle (Homo sapiens) (Q9H1R3 whole entry): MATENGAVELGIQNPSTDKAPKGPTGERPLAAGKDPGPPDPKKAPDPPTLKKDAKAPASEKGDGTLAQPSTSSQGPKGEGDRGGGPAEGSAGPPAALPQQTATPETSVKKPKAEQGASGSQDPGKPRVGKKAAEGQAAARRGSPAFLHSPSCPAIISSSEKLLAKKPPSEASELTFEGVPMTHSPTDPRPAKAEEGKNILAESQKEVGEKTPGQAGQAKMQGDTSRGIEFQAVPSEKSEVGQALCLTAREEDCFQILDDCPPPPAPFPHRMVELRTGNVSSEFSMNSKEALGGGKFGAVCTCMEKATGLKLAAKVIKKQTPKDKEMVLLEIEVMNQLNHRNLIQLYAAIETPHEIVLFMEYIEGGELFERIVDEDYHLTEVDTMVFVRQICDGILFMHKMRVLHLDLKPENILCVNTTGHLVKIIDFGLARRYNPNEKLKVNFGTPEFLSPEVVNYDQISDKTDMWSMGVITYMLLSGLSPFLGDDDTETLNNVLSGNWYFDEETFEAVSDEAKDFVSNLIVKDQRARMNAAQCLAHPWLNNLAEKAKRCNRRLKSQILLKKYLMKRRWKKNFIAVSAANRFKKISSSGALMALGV
# [15] = biological target: T3, Dual specificity tyrosine-phosphorylation-regulated kinase 1A; assay: Inhibition of recombinant full length human Dyrk1A expressed in Baculovirus expression system using KKISGRLSPIMTEQ as substrate in presence of ATP
# [16] = biological target: Serine/threonine-protein kinase pim-1 (Homo sapiens) (UniProt P11309); assay: Inhibition of recombinant human PIM1 expressed in Baculovirus expression system at 2 uM by Z'-LYTE assay
# Sequence of Serine/threonine-protein kinase pim-1 (Homo sapiens) (P11309 whole entry, looked up): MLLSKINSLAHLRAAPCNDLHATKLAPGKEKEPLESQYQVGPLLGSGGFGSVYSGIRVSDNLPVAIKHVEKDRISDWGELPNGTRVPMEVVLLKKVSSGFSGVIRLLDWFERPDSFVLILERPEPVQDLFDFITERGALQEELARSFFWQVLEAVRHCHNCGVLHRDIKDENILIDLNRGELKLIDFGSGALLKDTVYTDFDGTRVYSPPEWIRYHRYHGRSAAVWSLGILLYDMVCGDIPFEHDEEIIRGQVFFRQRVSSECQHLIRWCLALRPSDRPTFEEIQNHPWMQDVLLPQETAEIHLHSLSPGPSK
# [17] = biological target: SRSF protein kinase 1 (Homo sapiens) (UniProt Q96SB4); assay: Inhibition of recombinant human SRPK1 expressed in Baculovirus expression system at 2 uM by Z'-LYTE assay
# Sequence of SRSF protein kinase 1 (Homo sapiens) (Q96SB4 whole entry): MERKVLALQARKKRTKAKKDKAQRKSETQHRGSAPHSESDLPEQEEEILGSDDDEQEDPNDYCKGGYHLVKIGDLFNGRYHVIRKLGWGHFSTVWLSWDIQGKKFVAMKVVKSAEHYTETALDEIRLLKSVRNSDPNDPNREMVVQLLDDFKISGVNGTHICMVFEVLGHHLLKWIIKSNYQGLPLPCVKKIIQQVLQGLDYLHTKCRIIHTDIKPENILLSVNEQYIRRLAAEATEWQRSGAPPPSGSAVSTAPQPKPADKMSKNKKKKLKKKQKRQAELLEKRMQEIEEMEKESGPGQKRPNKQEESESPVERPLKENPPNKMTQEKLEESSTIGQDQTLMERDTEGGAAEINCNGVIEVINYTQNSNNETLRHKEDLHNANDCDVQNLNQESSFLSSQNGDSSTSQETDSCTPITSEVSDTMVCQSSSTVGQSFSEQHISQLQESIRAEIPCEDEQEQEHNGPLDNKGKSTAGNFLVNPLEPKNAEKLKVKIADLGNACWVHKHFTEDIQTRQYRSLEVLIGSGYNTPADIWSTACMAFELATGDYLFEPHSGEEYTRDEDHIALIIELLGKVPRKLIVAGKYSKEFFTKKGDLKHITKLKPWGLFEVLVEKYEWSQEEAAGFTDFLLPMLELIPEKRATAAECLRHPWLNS
# [18] = biological target: T3, Dual specificity tyrosine-phosphorylation-regulated kinase 1A; assay: Inhibition of Dyrk1A in human HeLa cells transfected with GFP-SF3b1-NT assessed as decrease in SF3B1 phosphorylation at Thr434 after 18 hrs by Western blot analysis; format: cell-based
# How it was run: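 HeLa cells were transiently transfected with a GFP-SF3b1 expression vector, then treated with compound. Read-out was phosphorylation of SF3b1 at Thr434, which serves as a marker of endogenous Dyrk1A activity in the cell.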
# [19] = biological target: T3, Dual specificity tyrosine-phosphorylation-regulated kinase 1A; assay: Inhibition of recombinant human Dyrk1A expressed in Baculovirus expression system at 2 uM by Z'-LYTE assay
# HeLa [20] = assay: Cytotoxicity against human HeLa cells assessed as cell viability at 1 uM by XTT assay; format: functional; conditions: read-out: Activity
# HeLa [21] = assay: Cytotoxicity against human HeLa cells assessed as cell viability at 3 uM by XTT assay; format: functional; conditions: read-out: Activity
# [22] = biological target: Casein kinase I isoform delta (Homo sapiens) (UniProt P48730); assay: Inhibition of recombinant human CK1delta expressed in Baculovirus expression system at 2 uM by Z'-LYTE assay
# Sequence of Casein kinase I isoform delta (Homo sapiens) (P48730 whole entry, looked up, canonical isoform): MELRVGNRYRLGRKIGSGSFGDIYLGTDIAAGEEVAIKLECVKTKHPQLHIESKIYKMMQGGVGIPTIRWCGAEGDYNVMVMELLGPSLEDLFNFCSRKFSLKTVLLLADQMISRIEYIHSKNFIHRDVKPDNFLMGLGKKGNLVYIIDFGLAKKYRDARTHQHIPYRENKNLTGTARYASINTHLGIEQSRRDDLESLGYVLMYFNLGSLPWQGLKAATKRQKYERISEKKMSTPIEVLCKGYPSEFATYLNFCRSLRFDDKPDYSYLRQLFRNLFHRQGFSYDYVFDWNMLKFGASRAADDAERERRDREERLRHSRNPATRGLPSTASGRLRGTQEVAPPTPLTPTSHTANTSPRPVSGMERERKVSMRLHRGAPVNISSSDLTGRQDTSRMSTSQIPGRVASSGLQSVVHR
# HeLa [23] = assay: Cytotoxicity against human HeLa cells after 72 hrs by CellTiter-Blue assay; format: functional, cell-based
# [24] = Half life in Sprague-Dawley rat liver microsomes at 0.5 uM by LC-MS/MS analysis; format: ADME, microsome
# HeLa [25] = assay: Cytotoxicity against human HeLa cells after 5 days by MTT assay; format: functional, cell-based; conditions: 120 h
compound,measurement,setting,value
O=C(Cc1ccc(F)cc1)Nc1cncc(-c2cc(-c3cccnc3)cs2)c1,inhibition,[1],60%
same,pIC50,[2],6.42
same,inhibition,[3],10%
same,inhibition at 2 µM,[4],40%
same,viability at 10 µM,HeLa [5],88%
same,inhibition,[6],19%
same,half-life at 0.3 µM,[7],1.97 h
same,pIC50,[8],7.44
same,pIC50,[9],7.84
same,inhibition,[10],0%
same,inhibition,[11],0%
same,inhibition at 2 µM,[12],40%
same,inhibition,[13],95%
same,inhibition,[14],9.8%
same,pIC50,[15],7.84
same,inhibition,[16],8%
same,inhibition,[17],2%
same,pIC50,[18],7.10
same,inhibition,[19],87%
same,viability at 1 µM,HeLa [20],99%
same,viability at 3 µM,HeLa [21],97%
same,inhibition,[22],4%
Nc1cncc(-c2cc(-c3cccnc3)cs2)c1,pIC50,[2],6.81
C[C@]12CC[C@H]3[C@@H](CCC4=CC(=O)CC[C@@]43C)[C@@H]1CC[C@@H]2O [TESTOSTERONE],half-life at 0.3 µM,[7],0.142 h
O=C(Nc1cncc(-c2cc(-c3cccnc3)cs2)c1)c1c(F)cc(F)cc1F,pIC50,[2],6.53
same,half-life at 0.3 µM,[7],2.05 h
O=C(Cc1ccccc1)Nc1cncc(-c2cc(-c3cccnc3)cs2)c1,pIC50,[2],6.49
Oc1ccc(-c2nc3ccc4[nH]ncc4c3c3c2CCCC3)c(F)c1,pIC50,HeLa [23],5.32
Nc1cncc(-c2csc(-c3cccnc3)c2)c1,pIC50,[2],6.89
c1cncc(-c2cc(-c3cncs3)cs2)c1,half-life at 0.5 µM,[24],0.45 h
COc1ccc2c(c1)[nH]c1c(C)nccc12 [HARMINE],pIC50,HeLa [25],5.10
Nc1ccc(-c2cc(-c3cccnc3)cs2)cn1,pIC50,[2],6.60
CN[C@@H]1C[C@H]2O[C@@](C)([C@@H]1OC)n1c3ccccc3c3c4c(c5c6ccccc6n2c5c31)C(=O)NC4 [STAUROSPORINE],viability at 1 µM,HeLa [20],33%
